Source: ChEMBL document CHEMBL1671633 (Antimicrob Agents Chemother, 2008)

Columns and labels:
[1] = Cmax in healthy human at 900 mg, po administered as a single dose measured on day 5 post compound dose by HPLC; assay type: ADME, organism-based; design: dose 900 mg, route oral; conditions: in vivo
Summary of the method: (§1)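 Blood was drawn predose and at 2, 4, 6, 8, 10, 12, 24, 34 and 48 h after the first dose (day 5), and again on day 19 after 7 thrice-weekly doses (72-h sampling). Rifapentine and 25-desacetyl-rifapentine were measured by validated HPLC-UV with trimipramine as internal standard. Parameters came from noncompartmental analysis, with AUC truncated at 48 h.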

Homo sapiens [2] = assay: Volume of distribution in healthy human at 900 mg, po administered as a single dose measured on day 5 post compound dose by HPLC; assay type: ADME, organism-based; conditions: in vivo; summary of the method: as §1
[3] = Tmax in healthy human at 900 mg, po administered as a single dose measured on day 5 post compound dose by HPLC; assay type: ADME, organism-based; conditions: in vivo
Summary of the method: (§2)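 Healthy volunteers took oral RPT 900 mg thrice weekly, alongside MXF 400 mg daily, after a 750-kcal breakfast. Plasma was sampled over 48 h after the first RPT dose (day 5) and over 72 h after the seventh dose (day 19). RPT was measured by validated HPLC-UV with a trimipramine internal standard. Parameters were derived noncompartmentally, with AUC over 48 h, and compared as day 19/day 5 geometric mean ratios with 90% CI.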

Homo sapiens [4] = assay: Ratio of Apparent oral clearance in healthy human at 900 mg, po thrice weekly measured on day 19 post compound dose to Apparent oral clearance in healthy human at 900 mg, po administered as a single dose measured on day 5; conditions: in vivo
[5] = Tmax in healthy human at 900 mg, po thrice weekly measured on day 19 post compound dose by HPLC; assay type: ADME, organism-based; conditions: in vivo; summary of the method: as §2
Homo sapiens [6] = assay: Ratio of Volume of distribution in healthy human at 900 mg, po thrice weekly measured on day 19 post compound dose to Volume of distribution in healthy human at 900 mg, po administered as a single dose measured on day 5; conditions: in vivo
[7] = Cmax in healthy human at 900 mg, po thrice weekly measured on day 19 post compound dose by HPLC; assay type: ADME, organism-based; design: dose 900 mg, route oral; conditions: in vivo; summary of the method: as §1
[8] = Apparent oral clearance in healthy human at 900 mg, po administered as a single dose measured on day 5 post compound dose by HPLC; assay type: ADME, organism-based; conditions: in vivo; summary of the method: as §1
Homo sapiens [9] = assay: Volume of distribution in healthy human at 900 mg, po thrice weekly measured on day 19 post compound dose by HPLC; assay type: ADME, organism-based; conditions: in vivo; summary of the method: as §1
[10] = AUC (0 to 48 hrs) in healthy human at 900 mg, po thrice weekly measured on day 19 post compound dose by HPLC; assay type: ADME, organism-based; design: time < 48 hr, dose 900 mg, route oral; conditions: plasma; summary of the method: as §1
[11] = Apparent oral clearance in healthy human at 900 mg, po thrice weekly measured on day 19 post compound dose by HPLC; assay type: ADME, organism-based; conditions: in vivo; summary of the method: as §1
Homo sapiens [12] = assay: Ratio of AUC (0 to 48 hrs) in healthy human at 900 mg, po thrice weekly measured on day 19 post compound dose to AUC (0 to 48 hrs) in healthy human at 900 mg, po administered as a single dose measured on day 5 post compound dose; assay type: ADME, organism-based; conditions: in vivo; summary of the method: as §2
Homo sapiens [13] = assay: Ratio of Tmax in healthy human at 900 mg, po thrice weekly measured on day 19 post compound dose to Tmax in healthy human at 900 mg, po administered as a single dose measured on day 5; conditions: in vivo
[14] = AUC (0 to 48 hrs) in healthy human at 900 mg, po administered as a single dose measured on day 5 post compound dose by HPLC; assay type: ADME, organism-based; design: time < 48 hr, dose 900 mg, route oral; conditions: plasma; summary of the method: as §1
[15] = Half life in healthy human at 900 mg, po thrice weekly measured on day 19 post compound dose by HPLC; assay type: ADME, organism-based; conditions: in vivo; summary of the method: as §1
Homo sapiens [16] = assay: Ratio of Half life in healthy human at 900 mg, po thrice weekly measured on day 19 post compound dose to Half life in healthy human at 900 mg, po administered as a single dose measured on day 5; conditions: in vivo
Homo sapiens [17] = assay: Ratio of Cmax in healthy human at 900 mg, po thrice weekly measured on day 19 post compound dose to Cmax in healthy human at 900 mg, po administered as a single dose measured on day 5; conditions: in vivo
[18] = Half life in healthy human at 900 mg, po administered as a single dose measured on day 5 post compound dose by HPLC; assay type: ADME, organism-based; conditions: in vivo; summary of the method: as §1
Homo sapiens [19] = assay: Tmax in healthy human assessed as 25-desacetyl-rifapentine level at 900 mg, po administered as a single dose measured on day 5 post compound dose by HPLC; assay type: ADME, organism-based; conditions: in vivo
Summary of the method: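 Healthy volunteers took a single oral 900 mg rifapentine dose on day 5, after a continental breakfast (750 kcal, 20% fat), alongside ongoing 400 mg daily MXF. Plasma was sampled predose and at 2, 4, 6, 8, 10, 12, 24, 34 and 48 h. 25-desacetyl-RPT was measured by validated HPLC with UV detection and trimipramine internal standard. Tmax was derived noncompartmentally.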

[20] = Tmax in healthy human at 400 mg, po qd measured on day 4 by HPLC; assay type: ADME, organism-based; conditions: in vivo
Summary of the method: (§3)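 Healthy volunteers took oral MXF 400 mg once daily with a continental breakfast (750 kcal, 20% fat). Sampling was on day 4 (after four doses, MXF alone) or on day 19 (with 900 mg RPT thrice weekly added from day 5; 72-h sampling). Plasma MXF was measured by validated HPLC with fluorescence detection (standard curve 0.20–15 µg/ml). Tmax was derived noncompartmentally.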

[21] = AUC (0 to 24 hrs ) in healthy human at 400 mg, po qd measured on day 4 by HPLC; assay type: ADME, organism-based; design: time < 24 hr, dose 400 mg, route oral; conditions: plasma
[22] = AUC (0 to 24 hrs ) in healthy human at 400 mg, po qd coadministered with 900 mg, po thrice weekly of rifapentine on day 5 post compound dose measured on day 19 post compound dose by HPLC; assay type: ADME, organism-based; design: time < 24 hr, dose 400 mg, route oral; conditions: plasma
[23] = Cmax in healthy human at 400 mg, po qd coadministered with 900 mg, po thrice weekly of rifapentine on day 5 post compound dose measured on day 19 post compound dose by HPLC; assay type: ADME, organism-based; design: dose 400 mg, route oral; conditions: in vivo
Homo sapiens [24] = assay: AUC (0 to 48 hrs) in healthy human assessed as 25-desacetyl-rifapentine level at 900 mg, po thrice weekly measured on day 19 post compound dose by HPLC; assay type: ADME, organism-based, Plasma; design: dose 900 mg, time < 48 hr, route oral; conditions: in vivo; summary of the method: as §1
Homo sapiens [25] = assay: Toxicity in healthy human assessed as incidence of adverse events at 400 mg, po qd coadministered with 900 mg, po thrice weekly of rifapentine on day 5 post compound dose measured on day 19 post compound dose; assay type: organism-based; conditions: in vivo
Summary of the method: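 Doses were given after a continental breakfast, with no other medications, alcohol or smoking allowed. Adherence was tracked by pill counts and medication diaries, and adverse events were recorded during and after dosing.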

[26] = Tmax in healthy human at 400 mg, po qd coadministered with 900 mg, po thrice weekly of rifapentine on day 5 post compound dose measured on day 19 post compound dose by HPLC; assay type: ADME, organism-based; conditions: in vivo; summary of the method: as §3
Homo sapiens [27] = assay: AUC (0 to 48 hrs) in healthy human assessed as 25-desacetyl-rifapentine level at 900 mg, po administered as a single dose measured on day 5 post compound dose by HPLC; assay type: ADME, organism-based, Plasma; design: dose 900 mg, time < 48 hr, route oral; conditions: in vivo; summary of the method: as §1

CO[C@H]1/C=C/O[C@@]2(C)Oc3c(C)c(O)c4c(O)c(c(/C=N/N5CCN(C6CCCC6)CC5)c(O)c4c3C2=O)NC(=O)/C(C)=C\C=C\[C@H](C)[C@H](O)[C@@H](C)[C@@H](O)[C@@H](C)[C@H](OC(C)=O)[C@@H]1C [RIFAPENTINE]
Cmax [1]: 21900 ng/mL | Vd (Homo sapiens [2]): 40.7 L | Tmax [3]: 5.08 h | Ratio (Homo sapiens [4]): 1.36 | Tmax [5]: 4.77 h | Ratio (Homo sapiens [6]): 1.07 | Cmax [7]: 21200 ng/mL | CL/F [8]: 26.5 mL/min | Vd (Homo sapiens [9]): 43.7 L | AUC at 48 h [10]: 410 µg·h/mL | CL/F [11]: 36.2 mL/min | Ratio AUC (Homo sapiens [12]): 0.8 | Ratio (Homo sapiens [13]): 0.93 | AUC(0-t) at 48 h [14]: 513 µg·h/mL | half-life [15]: 14.8 h | Ratio (Homo sapiens [16]): 0.78 | Ratio (Homo sapiens [17]): 0.96 | half-life [18]: 18.5 h

COc1c(N2C[C@@H]3CCCN[C@@H]3C2)c(F)cc2c(=O)c(C(=O)O)cn(C3CC3)c12 [MOXIFLOXACIN]
Tmax (Homo sapiens [19]): 24.9 h | Tmax [20]: 2.37 h | AUC at 24 h [21]: 41.9 µg·h/mL | AUC at 24 h [22]: 34.4 µg·h/mL | Cmax [23]: 3330 ng/mL | AUC (Homo sapiens [24]): 369.9 µg·h/mL | Activity (Homo sapiens [25]): Non-toxic | Tmax [26]: 2.6 h | AUC (Homo sapiens [27]): 461.7 µg·h/mL
